For 3 molecules, k cat/Km, k cat and inhibition results are on record in ChEMBL document CHEMBL1132562, “Ajoene is an inhibitor and subversive substrate of human glutathione reductase and Trypanosoma cruzi trypanothione reductase: crystallographic, kinetic, and spectroscopic studies” (J Med Chem, 1999).

Activity calls are given as the source filed them. No cut-off for these calls is given here.

In experiment [1] the target is T1, Glutathione reductase, mitochondrial (Homo sapiens) (UniProt P00390).
T1 sequence (whole entry): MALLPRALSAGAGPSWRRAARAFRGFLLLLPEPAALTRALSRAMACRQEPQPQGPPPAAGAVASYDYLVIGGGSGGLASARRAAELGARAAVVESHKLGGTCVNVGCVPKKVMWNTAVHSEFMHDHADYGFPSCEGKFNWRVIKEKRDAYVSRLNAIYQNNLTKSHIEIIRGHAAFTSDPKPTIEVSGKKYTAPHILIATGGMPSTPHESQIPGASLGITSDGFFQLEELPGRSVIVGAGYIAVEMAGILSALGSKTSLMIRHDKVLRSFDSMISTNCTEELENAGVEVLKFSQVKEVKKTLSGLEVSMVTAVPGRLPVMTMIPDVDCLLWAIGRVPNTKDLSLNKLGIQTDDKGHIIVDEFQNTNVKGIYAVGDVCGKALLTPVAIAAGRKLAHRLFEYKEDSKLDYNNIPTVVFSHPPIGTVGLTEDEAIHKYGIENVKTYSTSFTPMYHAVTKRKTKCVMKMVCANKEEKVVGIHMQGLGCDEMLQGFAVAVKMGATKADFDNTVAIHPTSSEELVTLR
Kind of experiment: kcat/Km value determined against human Glutathione reductase (GR) by oxidation of NADPH. The essentials: (§1)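 Recombinant human glutathione reductase in GR assay buffer (phosphate, 200 mM KCl, 1 mM EDTA, pH 6.9) at 25 °C with 150 μM NADPH and ajoene or DATS as substrate. NADPH consumption read at 340 nm. Where GSH is present, it is added to the mixture. Controls held NADPH and enzyme only (intrinsic oxidase activity).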

Experiment [2] has as its target T1, Glutathione reductase, mitochondrial (Homo sapiens). Briefly: Kcat value determined against human Glutathione reductase (GR) by oxidation of NADPH. The method, boiled down: as §1
The target is the same in experiment [3]. Kind of experiment: Kcat value determined against human Glutathione reductase (GR) by reduction of cytochrome c. The method, boiled down: (§2)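 1–2 U human GR preincubated 2 min at 25 °C with 200 μM NADPH and 25 μM horse heart cytochrome c in assay buffer, pH 7.5. Reaction started with 200 μM ajoene or DATS. Cytochrome c reduction followed at 550 nm (ε 19.1 mM⁻¹ cm⁻¹). Controls without enzyme. Superoxide tested by adding superoxide dismutase.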

The target is the same in experiment [4]. Kind of experiment: kcat/Km value determined against human Glutathione reductase (GR). The essentials:
as §1

The target is the same in experiment [5]. Kind of experiment: Percent inhibition of 0.3 uM (Z)-ajoene in the absence of NADPH for 15 min at 37 C; NI=No Inhibition. The essentials:
(§3)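 GR (0.4–1.0 U in 200 μL; 0.3 μM) incubated at 37 °C in GR assay buffer, pH 6.9, with 200 μM NADPH (or without) and 12.5–200 μM ajoene. Ethanol replaced inhibitor in controls. 2-μL aliquots taken over time were assayed for remaining activity in a standard GR assay: 100 μM NADPH, 1 mM GSSG, 340 nm, 25 °C.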

For experiment [6] the target is unchanged. Kind of experiment: Percent inhibition of 0.3 uM (Z)-ajoene in the presence of NADPH for 15 min at 37 C. The method, boiled down: as §3
The target in experiment [7] is Trypanothione reductase (Trypanosoma cruzi) (UniProt P28593). Briefly: Kcat value determined against Trypanothione reductase (TR) by oxidation of NADPH. The method, boiled down: (§4)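 T. cruzi trypanothione reductase, recombinant, with NADPH and ajoene as substrate in TR assay buffer (40 mM Hepes, 1 mM EDTA, pH 7.5) at 25 °C. NADPH oxidation followed as absorbance decrease at 340 nm. Controls held only NADPH and enzyme, giving the intrinsic oxidase activity.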

Experiment [8] has the same target. Briefly: kcat/Km value determined against Trypanothione reductase (TR). The method, boiled down:
as §4

Experiment [9] shares this target. Briefly: kcat/Km value determined against Trypanothione reductase (TR) by oxidation of NADPH. The essentials: as §4
The target is the same in experiment [10]. Kind of experiment: Percent inhibition of Trypanothione reductase (TR) with 200 uM (Z)-ajoene in the presence of NADPH at 37 C. The method, boiled down:
(§5)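 T. cruzi TR (0.4–1.0 U in 200 μL) incubated at 37 °C with 200 μM NADPH and 200 μM ajoene for up to 60 min. Aliquots assayed for residual activity: 100 μM NADPH, 120 μM trypanothione disulfide, Hepes pH 7.5, 340 nm decrease.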

For experiment [11], the target named is T1, Glutathione reductase, mitochondrial (Homo sapiens). Kind of experiment: Kcat value determined against human Glutathione reductase (GR) by reduction of cytochrome c in the presence of GSH. The essentials: as §2
For experiment [12] the target is unchanged. Briefly: Percent inhibition of 0.3 uM (E)-ajoene in the absence of NADPH for 15 min at 37 C; NI=No Inhibition. The essentials:
as §3

Experiment [13] shares this target. Kind of experiment: Percent inhibition of 0.3 uM (E)-ajoene in the presence of NADPH for 15 min at 37 C. The method, boiled down: as §3
For experiment [14] the target is unchanged. Kind of experiment: Kcat value determined against human Glutathione reductase (GR) by oxidation of NADPH in the presence of GSH. The method, boiled down: as §1
For experiment [15], the target named is Trypanothione reductase (Trypanosoma cruzi) (UniProt P28593). Briefly: Percent inhibition of Trypanothione reductase (TR) with 200 uM (E)-ajoene in the presence of NADPH at 37 C. The method, boiled down:
as §5

Chain of Trypanothione reductase (Trypanosoma cruzi) (P28593 whole entry, looked up): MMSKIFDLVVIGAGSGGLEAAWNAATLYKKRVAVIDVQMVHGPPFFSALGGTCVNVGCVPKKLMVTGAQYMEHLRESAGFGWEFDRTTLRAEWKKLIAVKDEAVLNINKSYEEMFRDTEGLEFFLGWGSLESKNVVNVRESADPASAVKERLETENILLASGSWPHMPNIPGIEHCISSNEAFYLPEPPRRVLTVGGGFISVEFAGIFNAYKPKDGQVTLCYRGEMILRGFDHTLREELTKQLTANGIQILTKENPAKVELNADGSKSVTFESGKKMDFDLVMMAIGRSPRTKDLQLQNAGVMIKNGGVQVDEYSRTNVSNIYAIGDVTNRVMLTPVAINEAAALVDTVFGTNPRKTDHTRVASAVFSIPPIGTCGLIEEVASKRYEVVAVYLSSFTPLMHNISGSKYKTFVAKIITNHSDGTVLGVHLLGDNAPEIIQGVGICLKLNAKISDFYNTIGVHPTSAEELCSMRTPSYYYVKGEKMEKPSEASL

`C=CCSSSCC=C` had a k cat/Km in experiment [1] of 1000 M⁻¹ s⁻¹. The k cat in [2] turned out to be 0.16 s⁻¹.

Take `C=CCSS/C=C\C[S+]([O-])CC=C` (centres undefined): the k cat is 0.06 s⁻¹ in experiment [3], 2.6 s⁻¹ in experiment [2] and 0.67 s⁻¹ in experiment [7]. Also, the k cat/Km in experiment [4] was determined as 6800 M⁻¹ s⁻¹; in [1], 6840 M⁻¹ s⁻¹; in [8] it was 340 M⁻¹ s⁻¹; in experiment [9] it was 335 M⁻¹ s⁻¹. Also, the inhibition entry in experiment [5] is “inactive”. The inhibition in experiment [6] came out at 50%; in [10] it was 40%.

Turning to `C=CCSS/C=C/C[S+]([O-])CC=C` (centres undefined), the k cat in [3] was 0.1 s⁻¹; in [11], 0.32 s⁻¹; in experiment [2], 0.34 s⁻¹; in experiment [14], 1.47 s⁻¹; in experiment [7], 0.67 s⁻¹. The k cat/Km is 680 M⁻¹ s⁻¹ in experiment [4], 425 M⁻¹ s⁻¹ in [1], 340 M⁻¹ s⁻¹ in [8] and 335 M⁻¹ s⁻¹ in experiment [9]. The inhibition result in experiment [12] is “inactive”. For the same molecule, the inhibition in [13] and in [15] was 50% each time.
